From ChEMBL document CHEMBL5331128, “Alicyclic Ring Size Variation of 4-Phenyl-2-naphthoic Acid Derivatives as P2Y14 Receptor Antagonists” (J Med Chem, 2023)

Tests used:
[1] = Selectivity ratio, ratio of IC50 for displacement of fluorescent tracer 4-(4-(1-(4-(1-(6-(3-carboxylato-4-(3-iminio-3H-xanthen-9-yl)benzamido)hexyl)-4,5-dihydro-1H-pyrrol-3-yl)butyl)piperidin-1-ium-4-yl)phenyl)-7-(4-(trifluoromethyl)phenyl)-2-naphthoate from mouse P2Y14R stably expressed in human HEK293 cells to IC50 for displacement of fluorescent tracer 4-(4-(1-(4-(1-(6-(3-carboxylato-4-(3-iminio-3H-xanthen-9-yl)benzamido)hexyl)-4,5-dihydro-1H-pyrrol-3-yl)butyl)piperidin-1-ium-4-yl)phenyl)-7-(4-(trifluoromethyl)phenyl)-2-naphthoate from human P2Y14R stably expressed in CHO cells; format: cell-based
P2Y purinoceptor 14 = target: T1, P2Y purinoceptor 14 (Mus musculus, UniProt Q9ESG6); test: Displacement of fluorescent tracer 4-(4-(1-(4-(1-(6-(3-carboxylato-4-(3-iminio-3H-xanthen-9-yl)benzamido)hexyl)-4,5-dihydro-1H-pyrrol-3-yl)butyl)piperidin-1-ium-4-yl)phenyl)-7-(4-(trifluoromethyl)phenyl)-2-naphthoate from mouse P2Y14R stably expressed in human HEK293 cells by flow cytometry; format: cell-based
T1 sequence (Q9ESG6 whole entry): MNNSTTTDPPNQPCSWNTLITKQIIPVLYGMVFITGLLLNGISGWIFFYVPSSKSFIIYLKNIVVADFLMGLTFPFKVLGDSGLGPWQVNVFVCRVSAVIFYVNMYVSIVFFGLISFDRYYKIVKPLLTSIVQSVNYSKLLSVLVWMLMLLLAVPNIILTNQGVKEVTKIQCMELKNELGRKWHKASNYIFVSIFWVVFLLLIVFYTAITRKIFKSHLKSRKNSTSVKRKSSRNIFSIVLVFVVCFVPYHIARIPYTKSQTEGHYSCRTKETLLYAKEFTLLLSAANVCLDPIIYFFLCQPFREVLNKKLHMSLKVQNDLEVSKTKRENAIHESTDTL
How it was run: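 Whole-cell competitive binding: CHO cells expressing hP2Y14R (or HEK-293 cells expressing mP2Y14R) incubated with AlexaFluor488-labelled antagonist tracer at 20 nM. […] Ki derived by dividing IC50 by 1.72.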

O=C(O)c1cc(-c2ccc([C@]3(O)[C@@H]4CNC[C@H]3C4)cc2)c2ccc(-c3ccc(C(F)(F)F)cc3)cc2c1
Ratio IC50 [1]: 0.811
IC50 (P2Y purinoceptor 14): 4.8 nM
